Reference: ChEMBL document CHEMBL1125911, “Synthesis and biological activity of new HMG-CoA reductase inhibitors. 3. Lactones of 6-phenoxy-3,5-dihydroxyhexanoic acids” (J Med Chem, 1991)
pIC50: −log10 of the molar value.

What was measured:
[1] = biological target: T1, 3-hydroxy-3-methylglutaryl-coenzyme A reductase (Rattus norvegicus, UniProt P51639); assay: In vitro inhibition of solubilized HMG-CoA reductase in rat liver.
T1 sequence (P51639 whole entry): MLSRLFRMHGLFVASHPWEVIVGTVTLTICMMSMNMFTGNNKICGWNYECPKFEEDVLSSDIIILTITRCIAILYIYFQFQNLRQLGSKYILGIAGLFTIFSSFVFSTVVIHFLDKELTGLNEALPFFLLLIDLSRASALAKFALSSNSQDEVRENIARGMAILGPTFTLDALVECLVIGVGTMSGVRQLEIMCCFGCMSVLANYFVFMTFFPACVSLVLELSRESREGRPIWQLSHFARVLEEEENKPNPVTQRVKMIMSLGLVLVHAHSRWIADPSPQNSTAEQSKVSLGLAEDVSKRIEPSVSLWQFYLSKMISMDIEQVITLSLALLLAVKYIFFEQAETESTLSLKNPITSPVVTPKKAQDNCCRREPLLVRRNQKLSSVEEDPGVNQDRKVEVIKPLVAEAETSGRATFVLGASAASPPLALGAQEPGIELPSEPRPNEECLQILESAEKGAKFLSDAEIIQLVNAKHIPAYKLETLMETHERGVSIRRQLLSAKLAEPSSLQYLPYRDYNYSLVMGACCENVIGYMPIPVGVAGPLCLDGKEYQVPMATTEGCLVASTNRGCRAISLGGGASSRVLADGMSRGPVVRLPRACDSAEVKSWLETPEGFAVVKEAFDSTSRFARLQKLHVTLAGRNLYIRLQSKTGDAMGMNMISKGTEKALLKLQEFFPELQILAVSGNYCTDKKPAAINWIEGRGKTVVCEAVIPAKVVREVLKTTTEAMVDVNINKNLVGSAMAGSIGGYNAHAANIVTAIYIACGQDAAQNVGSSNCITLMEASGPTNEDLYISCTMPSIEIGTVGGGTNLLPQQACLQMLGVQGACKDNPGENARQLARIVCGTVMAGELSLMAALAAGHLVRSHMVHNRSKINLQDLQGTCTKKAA

[2] = tested on: Oryctolagus cuniculus; assay: Tested in vivo for hypocholesterolemic activity by measuring its ability to decrease serum total cholesterol, after oral administration of 75 mg/kg body wt. per day in normolipidemic NZW rabbits; Very potent; format: functional, organism-based; parameters: dose 75 mg/kg, route oral
[3] = biological target: T1, 3-hydroxy-3-methylglutaryl-coenzyme A reductase; assay: In vitro inhibition of HMG-CoA reductase in solubilized rat liver.
[4] = biological target: T2, 3-hydroxy-3-methylglutaryl-coenzyme A reductase (Homo sapiens, UniProt P04035); assay: Inhibition of the incorporation of sodium [14C]acetate into cholesterol in HEP G2 cells.; format: functional, cell-based, HepG2
T2 sequence (P04035 whole entry): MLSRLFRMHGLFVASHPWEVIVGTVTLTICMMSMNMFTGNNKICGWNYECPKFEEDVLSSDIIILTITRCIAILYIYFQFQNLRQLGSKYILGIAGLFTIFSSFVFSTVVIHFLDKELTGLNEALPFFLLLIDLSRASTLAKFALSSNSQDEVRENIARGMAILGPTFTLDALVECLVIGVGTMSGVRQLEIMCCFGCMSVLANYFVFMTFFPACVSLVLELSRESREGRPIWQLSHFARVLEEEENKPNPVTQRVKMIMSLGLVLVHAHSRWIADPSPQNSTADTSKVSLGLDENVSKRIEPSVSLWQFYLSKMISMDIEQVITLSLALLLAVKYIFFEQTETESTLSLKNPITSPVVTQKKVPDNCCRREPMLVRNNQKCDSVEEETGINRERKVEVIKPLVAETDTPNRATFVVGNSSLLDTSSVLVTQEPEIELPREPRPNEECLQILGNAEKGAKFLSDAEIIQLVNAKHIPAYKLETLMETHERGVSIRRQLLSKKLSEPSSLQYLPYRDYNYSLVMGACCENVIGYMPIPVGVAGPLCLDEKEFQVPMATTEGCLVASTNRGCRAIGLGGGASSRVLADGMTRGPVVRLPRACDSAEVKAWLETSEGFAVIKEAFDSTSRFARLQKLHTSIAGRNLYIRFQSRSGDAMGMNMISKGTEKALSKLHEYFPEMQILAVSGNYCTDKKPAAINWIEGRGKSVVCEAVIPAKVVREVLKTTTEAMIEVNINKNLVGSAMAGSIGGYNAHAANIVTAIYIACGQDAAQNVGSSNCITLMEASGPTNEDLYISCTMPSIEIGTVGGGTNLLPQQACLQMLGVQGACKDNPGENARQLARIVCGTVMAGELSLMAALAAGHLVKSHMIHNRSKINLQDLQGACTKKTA

[5] = biological target: T3, 3-hydroxy-3-methylglutaryl-coenzyme A reductase (Homo sapiens) (UniProt P04035); assay: (§1) Inhibition of HMG-CoA reductase compared to mevinolin.; format: functional
T3 sequence (whole entry): T2 sequence (P04035 whole entry)
In short: (§2)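 Solubilized, partially purified rat liver HMG-CoA reductase. IC50 from four or five inhibitor concentrations. Relative potency compared IC50 with mevinolin (set to 100), corrected for molecular weight.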

[6] = species on record: Sus scrofa; assay: In vitro inhibition of Cu2+ catalyzed LDL oxidation; format: functional
In short: (§3)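 Porcine plasma LDL isolated by sequential ultracentrifugation (density 1.019-1.063 g/mL), dialysed against PBS pH 7.4, then diluted to 0.1 mg/mL protein. Preincubated 1 h at 37 °C under N2 with compound in ethanol. Oxidised with 5 μM Cu2+ for 2 h at 37 °C in air. Fluorescence read at ex 365/em 430 nm.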

[7] = species on record: Sus scrofa; assay: In vitro inhibition of Cu2+ catalyzed LDL oxidation at 10e-5 M conc.; format: functional; in short: as §3
[8] = species on record: Sus scrofa; assay: Compound was tested for inhibition of Cu2+ catalyzed LDL oxidation and the potency relative to terbufucine was determined; format: functional; in short: as §3
[9] = tested on: Oryctolagus cuniculus; assay: Tested in vivo for hypocholesterolemic activity by measuring its ability to decrease serum total cholesterol, after oral administration of 5 mg/kg body wt. per day in normolipidemic NZW rabbits; format: functional
In short: (§4)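 NZW rabbits (n = 5 or 6) dosed orally daily for 10 days. Serum total cholesterol reported as % change versus control. For 20 mg/kg, that dose was given on days 11-20 after 10 mg/kg, with the value read on day 20. Error given as SEM.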

[10] = species on record: Rattus norvegicus; assay: In vitro inhibition of microsomal lipid peroxidation at 10e-5 M conc.; format: functional
In short: (§5)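 Rat liver microsomes in 50 mM Tris-HCl pH 7.4 with 100 mM KCl and 6.0 mM MgCl2, final protein 0.4 mg/mL. Peroxidation was started with ADP (2 mM)/FeCl3 (10 μM) plus an NADPH-regenerating system. Incubation 30 min at 37 °C with shaking. Thiobarbituric acid reactive substances were read at 535 nm.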

[11] = species on record: Rattus norvegicus; assay: Compound was tested for inhibition of microsomal lipid peroxidation and the potency relative to terbufucine was determined; format: functional; in short: as §5
[12] = species on record: Rattus norvegicus; assay: In vitro inhibition of microsomal lipid peroxidation; format: functional; in short: as §5
[13] = biological target: T4, 3-hydroxy-3-methylglutaryl-coenzyme A reductase (Rattus norvegicus) (UniProt P51639); assay: as §1; in short: as §2
T4 sequence (whole entry): T1 sequence (P51639 whole entry)

[14] = tested on: Rattus norvegicus; assay: Compound was tested for effect on body weight after oral administration of 100 mg/kg in male rats.; format: functional
In short: (§6)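 Male HOE:WISKf (SPF 71) rats, initial body weight over 180 g, n = 10 per group, dosed once daily in the morning by gavage in polyethylene glycol 400 for 7 days; controls received vehicle. Fasted after last dose, bled retroorbitally 24 h later under mild ether. Liver and body weight recorded. Pooled group serum was ultracentrifuged into VLDL (<1.006), LDL (1.006-1.04) and HDL (1.04-1.21). Values are % change versus control.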

[15] = tested on: Rattus norvegicus; assay: Compound was tested for effect on body weight after oral administration of 30 mg/kg in male rats.; format: functional; in short: as §6
[16] = tested on: Rattus norvegicus; assay: Compound was tested for effect on liver weight after oral administration of 100 mg/kg in male rats.; format: functional; in short: as §6
[17] = tested on: Rattus norvegicus; assay: Compound was tested for effect on liver weight after oral administration of 30 mg/kg in male rats.; format: functional; in short: as §6
[18] = tested on: Rattus norvegicus; assay: Compound was tested for effect on serum HDL after oral administration of 100 mg/kg in male rats; format: functional; in short: as §6
[19] = tested on: Rattus norvegicus; assay: Compound was tested for effect on serum HDL after oral administration of 30 mg/kg in male rats; format: functional; in short: as §6
[20] = tested on: Rattus norvegicus; assay: Compound was tested for effect on serum LDL after oral administration of 100 mg/kg in male rats; format: functional; in short: as §6
[21] = tested on: Rattus norvegicus; assay: Compound was tested for effect on serum LDL after oral administration of 30 mg/kg in male rats; format: functional; in short: as §6
[22] = tested on: Rattus norvegicus; assay: Compound was tested for effect on serum VLDL after oral administration of 100 mg/kg in male rats; format: functional; in short: as §6
[23] = tested on: Rattus norvegicus; assay: Compound was tested for effect on serum VLDL after oral administration of 30 mg/kg in male rats; format: functional; in short: as §6
[24] = tested on: Oryctolagus cuniculus; assay: Tested in vivo for hypocholesterolemic activity by measuring its ability to decrease serum total cholesterol, after oral administration of 10 mg/kg body wt. per day in normolipidemic NZW rabbits; format: functional; in short: as §4
[25] = tested on: Rattus norvegicus; assay: In vivo inhibition of hepatic cholesterol de novo synthesis in rat after oral administration of 5 mg/kg dose; format: functional
[26] = species on record: Rattus norvegicus; assay: Potency relative to mevinolin was determined with respect to IC50. […]; format: functional
[27] = tested on: Oryctolagus cuniculus; assay: Tested in vivo for hypocholesterolemic activity by measuring its ability to decrease serum total cholesterol, after oral administration of 50 mg/kg body wt. per day in normolipidemic NZW rabbits; format: functional; in short: as §4

CC(C)c1cc(-c2ccc(F)cc2)c(/C=C/[C@@H](O)C[C@@H](O)CC(=O)[O-])c(C(C)C)n1.[Na+]
pIC50 [1]: 8.52
IC50 [2]: Very potent

CC(C)c1cc(Sc2ccc(F)cc2)cc(-c2ccc(F)cc2)c1OCC(O)C[C@@H](O)CC(=O)[O-].[Na+] (stereo not given in full)
pIC50 [3]: 8.22
pIC50 [4]: 9.30
Relative potency [5]: 10000
pIC50 [6]: < 5.00
inhibition at 10 µM [7]: 41%
Relative potency [8]: 0.1
Change [9]: -46%
inhibition [10]: < 10%
Relative potency [11]: < 0.1

CC(=O)Oc1c(-c2ccc(F)cc2)c(C(C)C)c(O)c(C(C)C)c1C(C)C
pIC50 [6]: 6.82
Relative potency [8]: 73
pIC50 [12]: 5.55
inhibition [10]: 98%
Relative potency [11]: 4

CC(C)c1cc(Sc2ccc(F)cc2)cc(-c2ccc(F)cc2)c1O
pIC50 [6]: 6.00
Relative potency [8]: 11
pIC50 [12]: 5.52
inhibition [10]: 95%
Relative potency [11]: 3

CC(C)c1c(O)c(C(C)C)c(C(C)C)c(OCC(O)C[C@@H](O)CC(=O)[O-])c1-c1ccc(F)cc1.[Na+] (stereo not given in full)
pIC50 [3]: 7.70
Relative potency [13]: 34
pIC50 [4]: 8.25
Relative potency [5]: 900
pIC50 [6]: 5.96
Relative potency [8]: 10
inhibition [10]: 27%
Relative potency [11]: < 0.1

CC(C)c1cc(SC(C)(C)Sc2cc(-c3ccc(F)cc3)c(OCC(O)C[C@@H](O)CC(=O)[O-])c(C(C)C)c2)cc(-c2ccc(F)cc2)c1[O-].[Na+].[Na+] (stereo not given in full)
pIC50 [3]: 7.52
Relative potency [13]: 15
pIC50 [4]: < 5.77
Relative potency [5]: < 3
Change [14]: 5%
Change [15]: 5%
Change [16]: 1%
Change [17]: 3%
Change [18]: -3%
Change [19]: 13%
Change [20]: -16%
Change [21]: -26%
Change [22]: 13%
Change [23]: 12%
pIC50 [12]: 5.57
Relative potency [11]: 4

CC(C)c1cc(-c2ccc(F)cc2)c(OCC2C[C@@H](O)CC(=O)O2)c(C(C)C)c1 (stereo not given in full)
pIC50 [4]: 8.74
Relative potency [5]: 250
Change [24]: -30%
Cholesterol [25]: 11.4%
Relative potency [26]: 103

CC(=O)[O-].CC(C)c1c(OC[C@@H](O)C[C@@H](O)CC(=O)[O-])c(C(C)C)c(C(C)C)c(O)c1-c1ccc(F)cc1.[Na+].[Na+]
pIC50 [4]: 8.39
Relative potency [5]: 1200
pIC50 [6]: 5.22
Relative potency [8]: 2
Change [9]: -12%
inhibition [10]: < 10%
Relative potency [11]: < 0.1

Cc1cc(C)c(OCC2C[C@@H](O)CC(=O)O2)c(C(c2ccc(F)cc2)c2ccc(F)cc2)c1 (stereo not given in full)
Change [27]: -19%
Cholesterol [25]: 71.6%
Relative potency [26]: 33
